Measurements as given in ChEMBL document CHEMBL1132918, “Synthesis and evaluation of tryprostatin B and demethoxyfumitremorgin C analogues” (J Med Chem, 2000).

Key:
3Y1 cell line = assay: Cytotoxicity in 3Y1 cells.; format: functional, Rattus norvegicus; set-up: unit not given here
Summary of the method: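 Rat normal fibroblast 3Y1 cells grown in Dulbecco's modified MEM with 10% fetal calf serum, 5% CO2, humidified. Exponentially growing cells exposed to compounds for 24 h. Relative cell number = cell number at 24 h per initial cell number at 0 h × 100; DNA content distribution read by laser scanning cytometry.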

CNS cell = assay: Inhibitory activity against CNS cell line; format: functional, cell-based; details: for IC50: Homo sapiens, CNS cell; for Log IC50: cns cell
Colon cell = assay: Inhibitory activity against Colon cell line; format: functional, cell-based; details: for IC50: Homo sapiens, Colon cell; for Log IC50: colon cell
Breast carcinoma cell = assay: Inhibitory activity against breast cell line; format: functional, cell-based; details: for IC50: Homo sapiens, Breast carcinoma cell; for Log IC50: breast carcinoma cell
[1] = test system: Panel leukemia (Carcinoma cell lines); assay: Inhibitory activity against leukemia cell line; format: functional, cell-based; details: for IC50: Homo sapiens, Panel leukemia (Carcinoma cell lines); for Log IC50: panel leukemia (carcinoma cell lines)
Ovarian carcinoma cell = assay: Inhibitory activity against ovarian cell line; format: functional, cell-based; details: for IC50: Homo sapiens, Ovarian carcinoma cell
Prostate cell = assay: Inhibitory activity against prostate cell line; format: functional, cell-based; details: for IC50: Homo sapiens, Prostate cell
Renal cell = assay: Inhibitory activity against renal cell line; format: functional, cell-based; details: for IC50: Homo sapiens, Renal cell; for Log IC50: renal cell
Melanoma cell = assay: Inhibitory activity against melanoma cell line; format: functional, cell-based; details: for IC50: Homo sapiens, Melanoma cell; for Log IC50: melanoma cell
[2] = test system: NCI-60 human tumor cell line panel (Homo sapiens); assay: Cytostatic effect in NCI-60 human tumor cell lines.; set-up: unit not given here
[3] = test system: non-small-cell lung cancer cell lines (Homo sapiens); assay: Inhibitory activity against non-small-cell lung cancer cell lines; details: for IC50: Homo sapiens
[4] = test system: NCI-60 human tumor cell line panel (Homo sapiens); assay: Mean concentration causing inhibition of cell growth in the NCI-60 human tumor cell line panel.
[5] = test system: NCI-60 human tumor cell line panel (Homo sapiens); assay: Mean averaged concentration for total growth inhibition, which signifies cytostatic effect

Row | Structure (SMILES) | LC50 (3Y1 cell line) | IC50 (CNS cell) [µM] | IC50 (Colon cell) [µM] | IC50 (Breast carcinoma cell) [µM] | IC50 [1] [µM] | IC50 (Ovarian carcinoma cell) [µM] | IC50 (Prostate cell) [µM] | IC50 (Renal cell) [µM] | IC50 (Melanoma cell) [µM] | TGI [2] | IC50 [3] [µM] | GI50 ([4]; Homo sapiens, NCI-60 panel) [µM] | other results
1 | COc1cc([C@@H]2c3[nH]c4ccccc4c3C[C@H]3C(=O)N4CCC[C@H]4C(=O)N23)cc(OC)c1O | >-4 | > 100 | > 100 | > 100 | > 100 | > 100 | > 100 | > 100 | > 100 | >-4 | > 100 | > 100 | 
2 | O=C1[C@@H]2CCCN2C(=O)[C@H](Cc2c[nH]c3ccccc23)N1C/C=C/c1ccccc1 | -4.01 | 37.2 | 35.5 | 27.5 | 22.9 | 44.7 | 39.8 | 35.5 | 43.7 | -4.07 | 32.4 | 31.6 | 
3 | COc1cc(CN2C(=O)[C@@H]3CCCN3C(=O)[C@@H]2Cc2c[nH]c3ccccc23)cc(OC)c1O | >-4 | > 100 | 87.1 | 95.5 | 64.6 | > 100 | > 100 | > 100 | 95.5 |  | 87.1 | 91.2 | TGI [5]: >-4
4 | CC(C)C[C@H]1c2[nH]c3ccccc3c2C[C@H]2C(=O)N3CCC[C@H]3C(=O)N21 | >-4 | 83.2 | 67.6 | 63.1 | 36.3 | 79.4 | 83.2 | 74.1 | 87.1 |  | 77.6 | 70.8 | 
5 | O=C1[C@@H]2Cc3c([nH]c4ccccc34)[C@H](c3ccccc3)N2C(=O)[C@@H]2CCCN12 | >-4 | > 100 | 41.7 | 36.3 | 13.8 | 57.5 | 85.1 | 42.7 | 51.3 | >-4 | 63.1 | 47.9 | 
6 | COc1cc([C@@H]2c3[nH]c4ccccc4c3C[C@H]3C(=O)N4CCC[C@H]4C(=O)N23)cc(OC)c1OC | >-4 | 74.1 | 74.1 | 46.8 | 32.4 | 77.6 | 72.4 | 77.6 | 87.1 | -4.01 | 69.2 | 66.1 | 
7 | COc1cc([C@H]2c3[nH]c4ccccc4c3C[C@H]3C(=O)N4CCC[C@H]4C(=O)N23)cc(OC)c1O | >-4 | 33.1 | 89.1 | 46.8 | 100 | 39.8 | 66.1 | 44.7 | 55 | >-4.03 | 40.7 | 53.7 | 
8 | O=C1[C@@H]2Cc3c([nH]c4ccccc34)[C@@H](c3ccccc3)N2C(=O)[C@@H]2CCCN12 | >-4 | 61.7 | 45.7 | 49 | 40.7 | 56.2 | 63.1 | 50.1 | 50.1 | >-4 | 52.5 | 51.3 | 
9 | CC(C)C[C@@H]1c2[nH]c3ccccc3c2C[C@H]2C(=O)N3CCC[C@H]3C(=O)N12 | >-4 | 85.1 | > 100 | 87.1 | 77.6 | > 100 | > 100 | 97.7 | > 100 | >-4 | 93.3 | 93.3 | 
10 | O=C1[C@H](Cc2c[nH]c3ccccc23)N(Cc2ccccc2)C(=O)[C@@H]2CCCN12 | >-4 | > 100 | > 100 | > 100 | 85.1 | > 100 | > 100 | > 100 | > 100 | >-4 | > 100 | 97.7 | 
11 | COc1cc([C@H]2c3[nH]c4ccccc4c3C[C@H]3C(=O)N4CCC[C@H]4C(=O)N23)cc(OC)c1OC | >-4 | 95.5 | 93.3 | 97.7 | 64.6 | 72.4 | 91.2 | 95.5 | 93.3 | >-4 | 70.8 | 87.1 | 
12 | COc1cc(CN2C(=O)[C@@H]3CCCN3C(=O)[C@@H]2Cc2c[nH]c3ccccc23)cc(OC)c1OC | -4.01 | 27.5 | 30.2 | 33.9 | 13.2 | 40.7 | 57.5 | 30.2 | 28.8 | -4.04 | 42.7 | 30.9 | 
13 | COc1cc([C@@H]2c3[nH]c4ccccc4c3C[C@H]3C(=O)NCC(=O)N23)cc(OC)c1O (relative stereo) | >-4 | 38 | 46.8 | 49 | 38 | 66.1 | 70.8 | 55 | 45.7 | -4.01 | 56.2 | 50.1 | 
14 | COc1cc([C@H]2c3[nH]c4ccccc4c3C[C@H]3C(=O)NCC(=O)N23)cc(OC)c1OC (relative stereo) | >-4 | > 100 | > 100 | 93.3 | 72.4 | > 100 | > 100 | 95.5 | > 100 | >-4 | > 100 | 95.5 | 
15 | COc1cc([C@H]2c3[nH]c4ccccc4c3C[C@H]3C(=O)NCC(=O)N23)cc(OC)c1O (relative stereo) | >-4 | > 100 | > 100 | > 100 | > 100 | > 100 | > 100 | > 100 | > 100 | >-4 | > 100 | > 100 | 
16 | COc1cc([C@@H]2c3[nH]c4ccccc4c3C[C@H]3C(=O)NCC(=O)N23)cc(OC)c1OC (relative stereo) | -4.04 | 3.72 | 4.37 | 6.31 | 2.29 | 5.89 | 5.5 | 13.8 | 6.76 | -4.26 | 7.59 | 5.89 | 
17 | CC(C)=CCN1C(=O)[C@@H]2CCCN2C(=O)[C@@H]1Cc1c[nH]c2ccccc12 (stereo in doubt) | >-4 | > 100 | 95.5 | 89.1 | 61.7 | > 100 | > 100 | > 100 | > 100 | -4.01 | 97.7 | 85.1 | 
18 | CC(C)=C[C@H]1c2[nH]c3ccccc3c2C[C@H]2C(=O)N3CCC[C@H]3C(=O)N21 (stereo in doubt) [DEMETHOXYFUMITREMORGIN C] |  |  |  |  |  |  |  |  |  |  |  |  | Log IC50 (CNS cell): -4; Log IC50 (Colon cell): -4.02; Log IC50 (Breast carcinoma cell): > -4; Log IC50 [1]: -4.16; Log IC50 (Ovarian carcinoma cell; ovarian carcinoma cell): > -4; Log IC50 (Prostate cell; prostate cell): > -4; Log IC50 (Renal cell): > -4; Log IC50 (Melanoma cell): > -4; Log IC50 [3]: -4.03; GI50 [4]: 95.5 µM
19 | CC(C)=C[C@H]1c2[nH]c3ccccc3c2C[C@H]2C(=O)N3CCC[C@H]3C(=O)N21 (stereo in doubt; 3) [DEMETHOXYFUMITREMORGIN C] | >-4 |  | 53.7 |  | 34.7 | 70.8 | 50.1 |  |  | -4.02 | 52.5 |  | Log IC50 (CNS cell): -4.36; Log IC50 (Breast carcinoma cell): -4.43; Log IC50 (Renal cell): -4.61; Log IC50 (Melanoma cell): -4.32; GI50 [4]: 43.7 µM
20 | CC(C)=CCN1C(=O)[C@@H]2CCCN2C(=O)[C@@H]1Cc1c[nH]c2ccccc12 (stereo in doubt; 5a) |  |  |  |  |  |  |  |  |  | >-4 |  |  | Log IC50 (Colon cell): > -4; Log IC50 (Breast carcinoma cell): > -4; Log IC50 [1]: > -4; Log IC50 [3]: > -4; GI50 [4]: > 100 µM
